What follows are compounds tested on HT-29 (assay: Radiosensitization activity against human HT-29 cells assessed as survival relative to control).
Type: functional
How it was run: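 HT-29 colorectal adenocarcinoma cells exposed to analog at 25 µM (or DMSO vehicle) for 2 h at 37 °C, then irradiated with 4 Gy. Analog washed off, cells kept 14 days in fresh medium, colonies stained with crystal violet and counted. Surviving fraction taken as colonies over cells treated. Relative survival is survival with radiation plus analog divided by survival with radiation alone, with vehicle set at 1.0.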
With O=C1NC(=O)C(=Cc2cn(Cc3ccccc3)c3ccccc23)C(=O)N1 the Ratio was 1.35. Compound O=C1NC(=O)C(=Cc2cn(Cc3ccc(Cl)cc3)c3ccccc23)C(=O)N1 has a Ratio of 0.91. COc1ccc(Cn2cc(C=C3C(=O)NC(=O)NC3=O)c3ccccc32)cc1 was tested, and the Ratio was 1.18. O=C1NC(=O)C(=Cc2cn(Cc3ccccc3Br)c3ccccc23)C(=O)N1 showed a Ratio of 1.14. With O=C1NC(=O)/C(=C/c2cn(Cc3ccc(F)cc3)c3ccccc23)N1 the Ratio was 0.91. For Cc1ccc(Cn2cc(/C=C3\NC(=O)NC3=O)c3ccccc32)cc1, the Ratio was 1.06. In the case of N#Cc1ccc(Cn2cc(C=C3C(=O)NC(=O)NC3=O)c3ccccc32)cc1, the Ratio is reported as 0.23. COC(=O)c1ccc(Cn2cc(C=C3C(=O)NC(=O)NC3=O)c3ccccc32)cc1 was tested, and the Ratio was 0.64. Work on O=C1NC(=O)/C(=C/c2cn(Cc3ccccc3)c3ccc(Cl)cc23)N1 yielded a Ratio of 1.38. With O=C1NC(=O)/C(=C/c2cn(Cc3ccccc3Br)c3ccccc23)N1 the Ratio was 1.18. Compound Cc1ccc2c(c1)c(/C=C1\NC(=O)NC1=O)cn2Cc1ccccc1 has a Ratio of 1.18. Compound COc1ccc2c(c1)c(C=C1C(=O)NC(=O)NC1=O)cn2Cc1ccccc1 has a Ratio of 1.73. O=C1NC(=O)/C(=C/c2cn(Cc3ccccc3)c3ccc(Br)cc23)N1 showed a Ratio of 1.06. O=C1NC(=O)/C(=C/c2cn(Cc3ccc([N+](=O)[O-])cc3)c3ccccc23)N1 was tested, and the Ratio was 1.14. In the case of N#Cc1ccc(Cn2cc(/C=C3\NC(=O)NC3=O)c3ccccc32)cc1, the Ratio is reported as 1.53. Compound O=C1NC(=O)C(=Cc2cn(Cc3ccc([N+](=O)[O-])cc3)c3ccccc23)C(=O)N1 has a Ratio of 0.44. Work on COC(=O)c1ccc(Cn2cc(/C=C3\NC(=O)NC3=O)c3ccccc32)cc1 yielded a Ratio of 1. Work on COc1ccc(Cn2cc(/C=C3\NC(=O)NC3=O)c3cc(Br)ccc32)cc1 yielded a Ratio of 1.29. With O=C1NC(=O)/C(=C/c2cn(Cc3ccc(Cl)cc3)c3ccccc23)N1 the Ratio was 1.44. With O=C1NC(=O)/C(=C/c2cn(Cc3ccccc3)c3ccccc23)N1 the Ratio was 1.3. O=C1NC(=O)C(=Cc2cn(Cc3ccccc3)c3ccc(Cl)cc23)C(=O)N1 gave a Ratio of 1.38. Compound COc1ccc2c(c1)c(/C=C1\NC(=O)NC1=O)cn2Cc1ccccc1 has a Ratio of 1.38.
